Measured values from different studies.
Lines come from different studies, so protocols differ.
PRPF4B: Serine/threonine-protein kinase PRP4 homolog (PRPF4B, Homo sapiens, UniProt Q13523)

| SMILES | target | assay | setting | measurement | result |
| --- | --- | --- | --- | --- | --- |
| O=C(Nc1cccnn1)N1CCN([C@@H]2CCOc3cc(C(F)(F)F)ccc32)CC1 | Melanocortin receptor 3 (MC3R, Homo sapiens, UniProt P41968) | cell-free assay | 20 µM | inhibition | 13% |
| Cn1cc(-c2cc(F)cc(N3CCn4c(cc5c4CCCC5)C3=O)c2CO)cc(Nc2ccc(N3CCN(C4COC4)CC3)cn2)c1=O | PAS domain-containing serine/threonine-protein kinase (PASK, Homo sapiens, UniProt Q96RG2) | enzyme activity, inhibitor | 0.1 µM | inhibition | -1% |
| C#Cc1n[nH]c2c(-c3cn(C(C)c4ccccn4)c(=O)[nH]c3=O)cc(F)cc12 (stereo not drawn) | Epidermal growth factor receptor (EGFR, Homo sapiens, UniProt P00533, L858R/T790M) | enzyme activity, inhibitor | 1 µM | inhibition | -1.7% |
| COc1ccc(S(=O)(=O)N2CCCCC2)cc1C | Vasopressin V2 receptor (AVPR2, Homo sapiens, UniProt P30518) | ligand displacement, radioligand | 10 µM | inhibition | < 30% |
| COc1cc(Cl)c(C(=O)N[C@@H](CN[C@H]2CC[C@@H](N)CC2)Cc2ccc(C#N)cc2)cc1-c1ccc(CN[C@H](C)c2ccc(C)cc2)o1 | PRPF4B | enzyme activity, inhibitor | 1 µM | remaining activity | 90% |
| CCN(CC)CCCC[C@H](NC(=O)[C@H](CC(C)C)NC(=O)[C@H](C)NC(=O)[C@H](Cc1ccccc1)NC(=O)c1ccc(C(C)(C)C)cc1)C(=O)N[C@@H](CO)C(=O)OC | SWI/SNF-related matrix-associated actin-dependent regulator of chromatin subfamily A member 2 (SMARCA2, Homo sapiens, UniProt P51531) | thermal stability, DSF | 25 µM | ΔTm | 0.14 °C |
| COc1ncccc1-c1cnn2ccc(N3CCN(C(=O)OC(C)C)CC3)nc12 | PRPF4B | binding, competition with immobilised ligand | 1 µM | remaining binding | 28% |
| Cn1cc(-c2cccc(N3CCc4c(sc5c4CC(C)(C)C5)C3=O)c2CO)cc(Nc2ccncn2)c1=O | Serine/threonine-protein kinase mTOR (MTOR, Homo sapiens, UniProt P42345) | enzyme activity, inhibitor | 1 µM | inhibition | -4% |
| Cc1nn(C)cc1-c1nc2c(N3CCN(Cc4ccc(Cl)cc4)CC3)c(Cl)cnc2[nH]1 | Epidermal growth factor receptor (EGFR, Homo sapiens, UniProt P00533, G719C) | binding, competition with immobilised ligand | 1 µM | remaining binding | 86% |
| Nc1ncc(-c2nc(N3CCOCC3)nc(N3CCOCC3)n2)c(C(F)F)n1 | Microtubule-associated serine/threonine-protein kinase 1 (MAST1, Homo sapiens, UniProt Q9Y2H9) | binding, competition with immobilised ligand | 10 µM | remaining binding | 90% |
| Brc1cc2c(N3CCNCC3)nccn2c1 | Beta-secretase 1 (BACE1, Homo sapiens, UniProt P56817) | thermal stability, DSF | 2.1 mM, pH 5.4 | ΔTm | -0.27 °C |
| Nc1cccc(-c2nsc(=O)o2)c1 | Proteasome Macropain subunit MB1 (PSMB5, Homo sapiens, UniProt P28074) | enzyme activity, inhibitor |  | kinact/KI | 7.2 M⁻¹ s⁻¹ |
